# Key:
# [1] = Stability at pH 7.4 at 80 uM during 1 day by HPLC in presence of linoleic acid and azo-bis-isobutyronitrile; type: physicochemical; settings: buffer, pH 7.4, 24 h
# [2] = Antioxidant activity assessed as chemical oxidative degradation into 4-(5-amino-6-phenylpyrazin-2-yl)phenol at 1000 uM after 19 hrs by HPLC; type: functional
# Outline: (§1)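 Aerobic oxidation of imidazopyrazinone (10^-3 M) with internal standard (5 × 10^-4 M) in 90:10:0.1 CH2Cl2/isopropanol/DEA. Sealed vial under white light at 23 °C for 19 h. Products quantified by HPLC against calibration curves, detection at 280 nm.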
# Hamster = experiment: Antioxidant activity against microvascular damage in hamster model of cheek pouch submitted to ischemia/reperfusion assessed as inhibition of leaky sites at 3 mg/kg treated by gavage route 30 mins before anesthesia measured after 30 mins of reperfusion by FITC-dextran based microscopy; type: functional; settings: Cricetinae, po
# Outline: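 Hamsters anesthetized, kept on a-chloralose (100 mg/kg) via the femoral vein, femoral artery cannulated for blood pressure, body temperature 37.5 °C. Compound at 3 mg/kg or solvent given by gavage in 0.2 ml, 3 animals per group. FITC-dextran (150,000 Da) given i.v. at 25 mg/100 g. Cuff ischemia of everted pouch. Leaky sites counted; % inhibition = [1 − mean treated/mean control] × 100.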
# [3] = Antioxidant activity assessed as chemical oxidative degradation into 4-(5-amino-6-(4-methoxyphenyl)pyrazin-2-yl)phenol at 1000 uM after 19 hrs by HPLC; type: functional; outline: as §1
# [4] = Antioxidant activity assessed as chemical oxidative degradation into N-(3-(4-fluorophenyl)-5-(4-hydroxyphenyl)pyrazin-2-yl)acetamide at 1000 uM after 19 hrs by HPLC; type: functional; outline: as §1
# [5] = Antioxidant activity assessed as chemical oxidative degradation into 4-(5-amino-6-(4-(dimethylamino)phenyl)pyrazin-2-yl)phenol at 1000 uM after 19 hrs by HPLC; type: functional; outline: as §1
# [6] = Antioxidant activity assessed as chemical oxidative degradation into 4,4'-(3-aminopyrazine-2,6-diyl)diphenol at 1000 uM after 19 hrs by HPLC; type: functional; outline: as §1
# [7] = Antioxidant activity assessed as chemical oxidative degradation into N-(5-(4-hydroxyphenyl)-3-(4-(trifluoromethyl)phenyl)pyrazin-2-yl)acetamide at 1000 uM after 19 hrs by HPLC; type: functional; outline: as §1
# [8] = Antioxidant activity assessed as chemical oxidative degradation into N-(5-(4-hydroxyphenyl)-3-(4-methoxyphenyl)pyrazin-2-yl)acetamide at 1000 uM after 19 hrs by HPLC; type: functional; outline: as §1
# [9] = Antioxidant activity assessed as chemical oxidative degradation into N-(3-(4-acetylphenyl)-5-(4-hydroxyphenyl)pyrazin-2-yl)acetamide at 1000 uM after 19 hrs by HPLC; type: functional; outline: as §1
# [10] = Antioxidant activity assessed as chemical oxidative degradation into 4-(5-amino-6-(4-fluorophenyl)pyrazin-2-yl)phenol at 1000 uM after 19 hrs by HPLC; type: functional; outline: as §1
# [11] = Antioxidant activity assessed as chemical oxidative degradation into N-(3,5-bis(4-hydroxyphenyl)pyrazin-2-yl)acetamide at 1000 uM after 19 hrs by HPLC; type: functional; outline: as §1
# [12] = Antioxidant activity assessed as chemical oxidative degradation into 4-(5-aminopyrazin-2-yl)phenol at 80 uM by HPLC in presence of linoleic acid; type: functional
# [13] = Antioxidant activity assessed as chemical oxidative degradation into 4-(5-aminopyrazin-2-yl)phenol at 80 uM after 18 hrs by HPLC in presence of azo-bis-isobutyronitrile; type: functional
# [14] = Antioxidant activity assessed as chemical oxidative degradation into 4-(5-aminopyrazin-2-yl)phenol at 80 uM by HPLC in presence of linoleic acid and azo-bis-isobutyronitrile; type: functional
# [15] = Antioxidant activity assessed as chemical oxidative degradation into 4-(5-aminopyrazin-2-yl)phenol at 80 uM after 18 hrs by HPLC; type: functional
# Outline: (§2)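 Imidazopyrazinone mixed 1:1 with standard (8 × 10^-5 M) in 96:4 ACN–EtOH. Kept in the dark at 37 °C and sampled by HPLC hourly for 18 h.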
# [16] = Antioxidant activity assessed as chemical oxidative degradation into N-(5-(4-hydroxyphenyl)pyrazin-2-yl)benzamide at 80 uM by HPLC in presence of linoleic acid and azo-bis-isobutyronitrile; type: functional
# [17] = Antioxidant activity assessed as chemical oxidative degradation into N-(5-(4-hydroxyphenyl)pyrazin-2-yl)benzamide at 80 uM by HPLC in presence of linoleic acid; type: functional
# [18] = Antioxidant activity assessed as chemical oxidative degradation into benzoic acid at 80 uM by HPLC in presence of linoleic acid; type: functional
# [19] = Antioxidant activity assessed as chemical oxidative degradation into N-(5-(4-hydroxyphenyl)pyrazin-2-yl)benzamide at 80 uM after 18 hrs by HPLC in presence of azo-bis-isobutyronitrile; type: functional
# [20] = Antioxidant activity assessed as chemical oxidative degradation into benzoic acid at 80 uM by HPLC in presence of linoleic acid and azo-bis-isobutyronitrile; type: functional
# [21] = Antioxidant activity assessed as time required for chemical oxidative degradation of compound at 80 uM by HPLC in presence of linoleic acid; type: functional
# [22] = Antioxidant activity assessed as chemical oxidative degradation into N-(5-(4-hydroxyphenyl)pyrazin-2-yl)benzamide at 80 uM after 18 hrs by HPLC; type: functional; outline: as §2
# [23] = Antioxidant activity assessed as time required for chemical oxidative degradation of compound at 80 uM by HPLC in presence of azo-bis-isobutyronitrile; type: functional
# [24] = Antioxidant activity assessed as chemical oxidative degradation into 1-(4-(3-amino-6-(4-hydroxyphenyl)pyrazin-2-yl)phenyl)ethanone at 1000 uM after 19 hrs by HPLC; type: functional; outline: as §1
# [25] = Antioxidant activity assessed as chemical oxidative degradation into N-(5-(4-hydroxyphenyl)-3-phenylpyrazin-2-yl)acetamide at 1000 uM after 19 hrs by HPLC; type: functional; outline: as §1
# [26] = Chemical stability after 19 hrs; type: physicochemical; outline: as §1
# [27] = Antioxidant activity assessed as chemical oxidative degradation into 4-(5-amino-6-(4-(trifluoromethyl)phenyl)pyrazin-2-yl)phenol at 1000 uM after 19 hrs by HPLC; type: functional; outline: as §1
# [28] = Antioxidant activity assessed as chemical oxidative degradation into N-(3-(4-(dimethylamino)phenyl)-5-(4-hydroxyphenyl)pyrazin-2-yl)acetamide at 1000 uM after 19 hrs by HPLC; type: functional; outline: as §1
smiles,measurement,setting,value
O=C(Nc1cnc(-c2ccc(O)cc2)cn1)c1ccccc1,Stability,[1],Stable
Nc1ncc(-c2ccc(O)cc2)nc1-c1ccccc1,Activity,[2],66%
same,inhibition in vivo at 3 mg/kg,Hamster,18%
COc1ccc(-c2nc(-c3ccc(O)cc3)cnc2N)cc1,inhibition in vivo at 3 mg/kg,Hamster,10%
same,Activity,[3],71%
CC(=O)Nc1ncc(-c2ccc(O)cc2)nc1-c1ccc(F)cc1,Activity,[4],17%
CN(C)c1ccc(-c2nc(-c3ccc(O)cc3)cnc2N)cc1,inhibition in vivo at 3 mg/kg,Hamster,50%
same,Activity,[5],68%
COc1cc(C(C)=O)ccc1O [APOCYNIN],inhibition in vivo at 3 mg/kg,Hamster,40%
Nc1ncc(-c2ccc(O)cc2)nc1-c1ccc(O)cc1,Activity,[6],77%
same,inhibition in vivo at 3 mg/kg,Hamster,29%
Cc1nc2c(-c3ccc(N(C)C)cc3)[nH]c(-c3ccc(O)cc3)cn-2c1=O,inhibition in vivo at 3 mg/kg,Hamster,21%
COc1ccc(-c2[nH]c(-c3ccc(O)cc3)cn3c(=O)c(C)nc2-3)cc1,inhibition in vivo at 3 mg/kg,Hamster,44%
CC(=O)Nc1ncc(-c2ccc(O)cc2)nc1-c1ccc(C(F)(F)F)cc1,Activity,[7],16%
COc1ccc(-c2nc(-c3ccc(O)cc3)cnc2NC(C)=O)cc1,Activity,[8],21%
O=C(O)c1ccccc1 [BENZOIC ACID],Stability,[1],Stable
CC(=O)Nc1ncc(-c2ccc(O)cc2)nc1-c1ccc(C(C)=O)cc1,Activity,[9],22%
Nc1ncc(-c2ccc(O)cc2)nc1-c1ccc(F)cc1,inhibition in vivo at 3 mg/kg,Hamster,42%
same,Activity,[10],76%
CC(=O)Nc1ncc(-c2ccc(O)cc2)nc1-c1ccc(O)cc1,Activity,[11],16%
Cc1nc2c(-c3ccc(O)cc3)[nH]c(-c3ccc(O)cc3)cn-2c1=O,inhibition in vivo at 3 mg/kg,Hamster,40%
Oc1ccc(-c2cn3c(O)c(-c4ccccc4)nc3cn2)cc1,Activity,[12],30%
same,Activity,[13],44%
same,Activity,[14],40%
same,Activity,[15],9%
same,Activity,[16],57%
same,Activity,[17],66%
same,Activity,[18],27%
same,Activity,[19],26%
same,Activity,[20],33%
same,Activity,[21],< 6 h
same,Activity,[22],< 5%
same,Activity,[23],5 h
CC(=O)c1ccc(-c2nc(-c3ccc(O)cc3)cnc2N)cc1,Activity,[24],67%
CC(=O)Nc1ncc(-c2ccc(O)cc2)nc1-c1ccccc1,Activity,[25],15%
same,Stability,[26],Stable
Cc1nc2c(-c3ccc(F)cc3)[nH]c(-c3ccc(O)cc3)cn-2c1=O,inhibition in vivo at 3 mg/kg,Hamster,34%
Cc1nc2c(-c3ccc(C(F)(F)F)cc3)[nH]c(-c3ccc(O)cc3)cn-2c1=O,inhibition in vivo at 3 mg/kg,Hamster,17%
Nc1ncc(-c2ccc(O)cc2)nc1-c1ccc(C(F)(F)F)cc1,inhibition in vivo at 3 mg/kg,Hamster,14%
same,Activity,[27],78%
CC(=O)Nc1ncc(-c2ccc(O)cc2)nc1-c1ccc(N(C)C)cc1,Activity,[28],18%
Cc1nc2c(-c3ccccc3)[nH]c(-c3ccc(O)cc3)cn-2c1=O,inhibition in vivo at 3 mg/kg,Hamster,12%
